{"data": "Measurements pooled from the literature", "target": "Cyclin-dependent kinase 14 (CDK14, Homo sapiens, UniProt O94921)", "note": "Each line is one published result; the experiments were not run side by side."}
{"SMILES": "O=C(N[C@H]1CCCCC/C=C\\C2C[C@@]2(C(=O)O)NC(=O)[C@@H]2C[C@@H](Oc3ccncc3)CN2C1=O)OC1CCCC1 (stereo partly shown)", "assay": "binding, competition with immobilised ligand", "conditions": "1 µM", "remaining binding [%]": 91}
{"SMILES": "COc1cnc(Nc2cccc(S(N)(=O)=O)c2)nc1N1CCN(c2ccccc2)CC1", "assay": "binding, competition with immobilised ligand", "conditions": "1 µM", "remaining binding [%]": 94}
{"SMILES": "O=C(c1ccc(Nc2nccc(-c3cc4ccccc4s3)n2)cc1)N1CCC(N2CCCC2)CC1", "assay": "binding, competition with immobilised ligand", "conditions": "1 µM", "remaining binding [%]": 100}
{"SMILES": "N[C@H]1CCN(c2nccc(-c3cnn4ncccc34)n2)C1", "assay": "binding", "conditions": "1 µM", "remaining binding [%]": 100}
{"SMILES": "CCN1CCN(Cc2ccc(C(=O)Nc3ccc(C)c(Oc4ccc5c(c4)CC(=O)N5)c3)cc2C(F)(F)F)CC1", "assay": "binding, competition with immobilised ligand", "conditions": "1 µM", "remaining binding [%]": 100}
{"SMILES": "Nc1ncc2c(n1)-c1c([nH]c3ccc(C#CC4CC4)cc13)CCCC2", "assay": "binding, competition with immobilised ligand", "conditions": "1 µM", "remaining binding [%]": 88}
{"SMILES": "O=C(c1ccc(Nc2ncc(Cl)c(-c3cc4ccccc4s3)n2)cc1)N1CCC(N2CCCC2)CC1", "assay": "binding, competition with immobilised ligand", "conditions": "1 µM", "remaining binding [%]": 78}
{"SMILES": "Cc1cc(NC(=O)c2cccc(S(F)(F)(F)(F)F)c2)cc(-n2ccn3nc(-c4cccnc4)cc23)c1", "assay": "cell-free assay, competition with immobilised ligand", "conditions": "1 µM", "remaining binding [%]": 93.8}
{"SMILES": "CN(c1nccc(-c2cnn3ncccc23)n1)C1CC1", "assay": "binding", "conditions": "1 µM", "remaining binding [%]": 100}
{"SMILES": "COc1ncc2cc3ccccc3nc2c1C#N", "assay": "cell-free assay, competition with immobilised ligand", "conditions": "5 µM", "remaining binding [%]": 99}
{"SMILES": "CC(=O)N1CCC(c2ccc(C(=O)NC3=NCCN3)cc2C(F)(F)F)CC1", "assay": "cell-free assay, competition with immobilised ligand", "conditions": "1 µM", "remaining binding [%]": 100}
{"SMILES": "C[C@@H]1CCN(c2nccc(-c3cnn4ncccc34)n2)C1", "assay": "binding", "conditions": "1 µM", "remaining binding [%]": 100}
{"SMILES": "CNCc1ccccc1-c1csc([C@H](C)Nc2nc(C)nc3cc(OC)c(OC)cc23)c1", "assay": "cell-free assay, competition with immobilised ligand", "conditions": "1 µM", "remaining binding [%]": 100}
{"SMILES": "O=C(NCC1CCOCC1)c1n[nH]cc1NC(=O)c1c(F)cccc1F", "assay": "binding, competition with immobilised ligand", "conditions": "1 µM", "remaining binding [%]": 79}
{"SMILES": "CN(C)c1nccc(-c2cnn3ncccc23)n1", "assay": "binding", "conditions": "1 µM", "remaining binding [%]": 89}
{"SMILES": "Cc1nc(C2CCN(C(=O)c3ccc(OC(F)(F)F)cc3N)CC2)c2ncc(N3CCN(C)CC3)cc2n1", "assay": "cell-free assay, competition with immobilised ligand", "conditions": "1 µM", "remaining binding [%]": 100}
{"SMILES": "c1cnn2ncc(-c3ccnc(N4CCC45COC5)n3)c2c1", "assay": "binding", "conditions": "1 µM", "remaining binding [%]": 88}
{"SMILES": "CS(=O)(=O)c1cc(C2(NC(=O)c3cncc4c3cnn4-c3ccc(F)cc3)CC2)ccn1", "assay": "cell-free assay, competition with immobilised ligand", "conditions": "1 µM", "remaining binding [%]": 100}
{"SMILES": "Cc1cnc(Nc2ccc(C(=O)N3CCC(N4CCCC4)CC3)cc2)nc1-c1cc2ccccc2s1", "assay": "binding, competition with immobilised ligand", "conditions": "1 µM", "remaining binding [%]": 100}
